The subject of data set [1] is SW480. The data set is described as follows: Cytotoxicity against human SW480 cells at 50 mM after 24 hrs. The class given is functional. In short, it runs like this: (§1)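 Human colon carcinoma SW480 cultures were exposed to spin traps at 10 to 100 mM for 24 h. Cytotoxicity was read as the dose-dependent loss in cell number. LDH released into the culture supernatant was also measured and expressed per cell as % of non-treated control. Apoptotic nuclei were stained to distinguish necrosis from apoptosis.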

Data set [2] concerns Hepatocyte. In words: Cytotoxicity in primary rat hepatocytes assessed as decrease in number of hepatocytes after 24 hrs. The class given is cell-based. Also on record: scale not given: the % may be the effect or the level left.
For data set [3], the system named is Hepatocyte. In words: Cytotoxicity in primary rat hepatocytes assessed as increase in LDH release after 24 hrs. The class given is cell-based.
The subject of data set [4] is SW480. In words: Cytotoxicity against human SW480 cells at 100 mM after 24 hrs. The class given is functional. Summed up:
as §1

Take `CC1C=[N+]([O-])C(C)(C(=O)OC(C)C)C1` (stereo unspecified): the Activity is on record as below 25% in data set [1], 60% in data set [2] and “Active” in data set [3].

On to `CCCOC(=O)C1(C)CC(C)C=[N+]1[O-]` (stereo unspecified), for which the Activity in data set [1] is below 25%.

Take `CCCOC(=O)C1(C)C(C)CC=[N+]1[O-]` (stereo unspecified): in data set [4], the Activity was determined as 95%.

`CCOC(=O)C1(C)C(C)CC=[N+]1[O-]` (stereo unspecified): the results for the Activity in data set [1], in data set [2] and in data set [3] were below 25%, 60% and “Active”, respectively.

For the molecule `CCOC(=O)C1(C)CC(C)C=[N+]1[O-]` (stereo unspecified), the Activity in data set [1] was below 25%; in data set [2] it was 60%; in data set [3] it was “Active”.

The values are drawn from ChEMBL document CHEMBL1139822, “Cytotoxicity of the novel spin trapping compound 5-ethoxycarbonyl-3,5-dimethyl-pyrroline N-oxide (3,5-EDPO) and its derivatives” (Bioorg Med Chem Lett, 2007).
